Drawing on ChEMBL document CHEMBL4002602, “Design, Synthesis of Novel, Potent, Selective, Orally Bioavailable Adenosine A2A Receptor Antagonists and Their Biological Evaluation” (J Med Chem, 2017), this text covers AUC(0-t) and Kp for one compound.

The nature of data set [1]: AUC (0 to t) in Wistar rat brain at 10 mg/kg administered through oral gavage by LC/MS/MS analysis. In kind it is ADME, organism-based. In a few lines: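 Male Wistar rats (230 ± 15 g), fasted overnight, given an oral suspension (1% Tween 80, 0.5% NaCMC; 1 mg/mL, 10 mL/kg). Blood and brain were collected discretely at 0.5, 2, 4 and 8 h. Brain was washed in PBS pH 7.4, weighed and homogenized, then acetonitrile-precipitated with internal standard. LC/MS/MS against standards in blank brain homogenate; n=4.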

A short description of data set [2]: Ratio of AUC (0 to t) in Wistar rat brain to AUC (0 to t) in Wistar rat plasma at 10 mg/kg administered through oral gavage by LC/MS/MS analysis. In kind it is ADME, organism-based. As to conditions: brain and plasma, read-out: Ratio AUC. In a few lines: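 Male Wistar rats (230 ± 15 g), fasted overnight, water ad libitum; single oral dose of 10 mg/kg as suspension in 1% Tween 80/0.5% NaCMC, n=4. Blood and brain collected by discrete sampling at 0.5, 2, 4 and 8 h post dose. Brain washed in PBS and homogenised, plasma and homogenate precipitated with acetonitrile plus internal standard, LC/MS/MS; AUC0-t from non-compartmental analysis.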

One may read the AUC(0-t) as the area under the concentration-time curve up to a stated or last time point. Read a high AUC(0-t) as high exposure. Compound `CCN(CC)C1CCC(C)(C(=O)Nc2nc3c(OC)ccc(N4CCOCC4)c3s2)CC1` (configuration not stated) returned an AUC(0-t) in data set [1] of 1.1 µM·h. In addition, the Kp in data set [2] came to 0.25.
